16 compounds from ChEMBL document CHEMBL1641453, “Synthesis and evaluation of β-carboline derivatives as potential monoamine oxidase inhibitors” (Bioorg Med Chem, 2011) can be followed below.

Data set [1] concerns the target T1, Amine oxidase [flavin-containing] A (Homo sapiens, UniProt P21397).
T1 sequence (P21397 whole entry): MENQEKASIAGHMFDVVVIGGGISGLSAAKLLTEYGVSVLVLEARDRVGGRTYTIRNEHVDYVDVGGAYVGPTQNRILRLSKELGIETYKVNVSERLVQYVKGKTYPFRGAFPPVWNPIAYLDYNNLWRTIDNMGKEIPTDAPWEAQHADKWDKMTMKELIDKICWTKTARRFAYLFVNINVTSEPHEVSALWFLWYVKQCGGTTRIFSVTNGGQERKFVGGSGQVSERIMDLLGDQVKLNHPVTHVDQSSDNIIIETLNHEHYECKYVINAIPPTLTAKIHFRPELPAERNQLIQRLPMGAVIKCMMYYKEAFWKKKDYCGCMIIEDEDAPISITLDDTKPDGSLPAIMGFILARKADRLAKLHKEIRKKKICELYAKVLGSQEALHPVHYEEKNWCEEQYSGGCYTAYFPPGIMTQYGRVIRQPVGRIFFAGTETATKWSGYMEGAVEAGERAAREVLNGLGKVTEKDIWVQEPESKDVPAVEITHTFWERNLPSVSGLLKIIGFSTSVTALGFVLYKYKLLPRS
Put plainly: Inhibition of human recombinant MAO-A expressed in baculovirus-infected insect cells after 1 hr by two-step bioluminescent assay.

The target of data set [2] is T2, Amine oxidase [flavin-containing] B (Homo sapiens, UniProt P27338).
T2 sequence (P27338 whole entry): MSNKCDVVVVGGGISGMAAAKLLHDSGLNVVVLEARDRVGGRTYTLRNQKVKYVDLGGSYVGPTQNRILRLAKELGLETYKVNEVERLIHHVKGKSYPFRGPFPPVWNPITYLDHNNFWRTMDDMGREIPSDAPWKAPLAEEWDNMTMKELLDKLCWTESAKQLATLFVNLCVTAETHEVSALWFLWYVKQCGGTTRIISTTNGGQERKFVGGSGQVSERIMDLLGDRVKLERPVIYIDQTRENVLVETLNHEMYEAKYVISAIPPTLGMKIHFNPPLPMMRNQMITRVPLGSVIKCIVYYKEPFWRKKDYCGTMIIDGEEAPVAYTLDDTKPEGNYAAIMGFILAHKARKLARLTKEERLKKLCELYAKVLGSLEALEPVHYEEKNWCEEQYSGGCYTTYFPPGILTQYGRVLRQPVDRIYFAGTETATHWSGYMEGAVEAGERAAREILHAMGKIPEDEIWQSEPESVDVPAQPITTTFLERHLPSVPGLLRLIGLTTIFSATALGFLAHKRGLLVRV
Nature of the data set: (§1) Inhibition of human recombinant MAO-B expressed in baculovirus-infected insect cells at 1 uM after 1 hr by two-step bioluminescent assay. The conditions noted are these: 1 h, 1 µM. Put shortly: (§2)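 Recombinant human MAO-B from baculovirus-infected insect cell microsomes (0.5 U/mg final) preincubated 2 min 30 s with compound, then luminogenic substrate at 15 µM final, 1 h at 37 °C. Luciferin detection reagent stops the reaction and luminescence is read after 20 min. Hepes 100 mM pH 7.5, 5% glycerol, 12.5% DMSO. Tested in triplicate; % inhibition from signal relative to no-compound control.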

In data set [3] the target is T3, MAO-B (amine oxidase [flavin-containing] B) (Homo sapiens, UniProt P27338).
T3 sequence (P27338 whole entry): T2 sequence (P27338 whole entry)
The data set is described as §1. The procedure, abridged:
as §2

For data set [4], the target named is T2, Amine oxidase [flavin-containing] B. Nature of the data set: Inhibition of human recombinant MAO-B expressed in baculovirus-infected insect cells after 1 hr by two-step bioluminescent assay. The procedure, abridged:
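Recombinant human MAO-B microsomes from baculovirus-infected insect cells, 0.5 U/mg final. Enzyme preincubated with compound 2 min 30 s at 37 °C, then luminogenic luciferin-derivative substrate added (15 µM final). Luciferin detection reagent stops the reaction; luminescence read 20 min later. Buffer 100 mM Hepes pH 7.5 with 5% glycerol, DMSO 12.5% final. Screened at 10 and 1 µM in triplicate; IC50 from sigmoidal fit.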

What is called Ki is a dissociation constant, usually derived from enzyme kinetics or from competition with a known ligand. As usually defined, the inhibition is the drop in the measured response relative to a control, in per cent.

`COCCOc1ccc2c(c1)[nH]c1c(C)nccc12`: the Ki in data set [1] amounted to 29.5 nM. Moreover, the “inhibition (INH)” value in data set [2] is given as “Not Active”.

`Cc1nccc2c1[nH]c1cc(OCCCC(F)(F)F)ccc12`: the inhibitory constant (Ki) in data set [1] was 3.6 nM. In addition, the inhibition at 1 h, 1 µM in data set [3] came out at 24%.

With `Cc1nccc2c1[nH]c1cc(OCCO)ccc12`, the Ki in data set [1] stood at 28.4 nM. The “inhibition (INH)” value in data set [2] is “Not Active”.

For the compound `Cc1nccc2c1[nH]c1cc(OCCc3ccccc3)ccc12`, the inhibition constant (Ki) in data set [1] is 5 nM. In data set [3], the inhibition at 1 h, 1 µM amounted to 39%.

With `Cc1nccc2c1[nH]c1cc(OCc3ccc4ccccc4c3)ccc12`, the inhibitory constant (Ki) in data set [1] came to 100 nM. For the same compound, the “inhibition (INH)” value in data set [2] is recorded as “Not Active”.

`Cc1nccc2c1[nH]c1cc(OCc3cccnc3)ccc12`: in data set [1], the Ki stood at 24.9 nM. Also, the “inhibition (INH)” value in data set [2] was “Not Active”.

Regarding `Cc1nccc2c1[nH]c1cc(OCc3ccncc3)ccc12`, the Ki in data set [1] turned out to be 35.4 nM. In addition, the “inhibition (INH)” value in data set [2] is given as “Not Active”.

On to `Cc1nccc2c1[nH]c1cc(OCc3ccccn3)ccc12`, for which, in data set [1], the Ki is 500 nM. Also, the “inhibition (INH)” value in data set [2] was “Not Active”.

As to `Cc1nccc2c1[nH]c1cc(OCc3ccccc3)ccc12`, in data set [1], the Ki amounted to 12.6 nM. For the same compound, in data set [3], the inhibition at 1 h, 1 µM is 42%.

Take `Cc1nccc2c1[nH]c1cc(OCC(C)C)ccc12`: the inhibition constant Ki in data set [1] was found to be 3.9 nM. For the same compound, the inhibition at 1 h, 1 µM in data set [3] was 14%.

As for `COc1ccc2c(c1)[nH]c1c(C)nccc12` [HARMINE], the Ki in data set [4] was found to be 121000 nM.

Take `Cc1nccc2c1[nH]c1cc(OCCN(C)C)ccc12`: the inhibition constant (Ki) in data set [1] worked out at 1020 nM. In data set [2], the “inhibition (INH)” value is listed as “Not Active”.

As for `Cc1nccc2c1[nH]c1cc(OCC3CCCCC3)ccc12`, the Ki was found to be 4.3 nM in data set [1] and 222 nM in data set [4].

For `Cc1nccc2c1[nH]c1cc(OCCCN(C)C)ccc12`, the Ki in data set [1] stood at 684 nM. In data set [2], the “inhibition (INH)” value is “Not Active”.

As to `Cc1nccc2c1[nH]c1cc(OCCN3CCOCC3)ccc12`, the inhibition constant Ki in data set [1] turned out to be 256 nM. Also, the “inhibition (INH)” value in data set [2] is “Not Active”.

Consider `C=CCOc1ccc2c(c1)[nH]c1c(C)nccc12`, for which the Ki in data set [1] worked out at 5 nM. Moreover, the “inhibition (INH)” value in data set [2] is “Not Active”.
